Source: ChEMBL document CHEMBL1134728, “Heterocyclic substituted anthralin derivatives as inhibitors of keratinocyte growth and inducers of differentiation” (Bioorg Med Chem Lett, 2001)

Assays:
[1] = Antiproliferative activity against growth of HaCaT cell was determined; type: functional, cell-based; details: Homo sapiens
[2] = Deoxyribose degradation measured as hydroxyl radical generation in HaCaT cell at 75 uM expressed as malondialdehyde released; type: functional, Homo sapiens
[3] = Compound was tested for the induction of HaCaT keratinocyte differentiation at 5 uM expressed as the amount of cross-linked protein in cornified envelope assay; type: functional, Homo sapiens
In short: (§1)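 Terminal differentiation of HaCaT keratinocytes measured as insoluble cross-linked protein envelopes, using a modified method; protein in envelope preparations quantified by Bradford. Value is the difference in cross-linked protein per mg protein between treated and vehicle-control cells; means ± SEM of three independent experiments; significance vs vehicle p < 0.05.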

[4] = Compound was tested for the induction of HaCaT keratinocyte differentiation at 10 uM expressed as the amount of cross-linked protein in cornified envelope assay; type: functional, Homo sapiens; in short: as §1
[5] = Compound was tested for the induction of HaCaT keratinocyte differentiation at 1 uM expressed as the amount of cross-linked protein in cornified envelope assay; type: functional, Homo sapiens; in short: as §1
[6] = Activity of LDH release in HaCaT cells after treatment with 2 uM concentration of the compound; type: functional, Homo sapiens
In short: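 LDH activity (mU) released into the HaCaT culture medium after compound treatment, taken as a marker of plasma membrane integrity and cytotoxicity; compared against vehicle controls; N=3.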

SMILES | IC50 [1] [µM] | DD [2] | Amount of cross-linked protein [3] | Amount of cross-linked protein [4] | Amount of cross-linked protein [5] | LDH release [6]
O=C1c2c(O)cccc2C(C(=O)c2ccccc2)c2cccc(O)c21 | > 5 | 2.31 uM mM-1 |  |  |  | 
O=C1c2c(O)cccc2C(C(=O)c2ccsc2)c2cccc(O)c21 | > 5 | 0.82 uM mM-1 | 0.6 (ug of cross-linked protein) (mg of protein)-1 | 3.4 (ug of cross-linked protein) (mg of protein)-1 | -0.6 (ug of cross-linked protein) (mg of protein)-1 | 
O=C1c2c(O)cccc2C(C(=O)/C=C/c2cccs2)c2cccc(O)c21 | 4.2 | 1.13 uM mM-1 | 5 (ug of cross-linked protein) (mg of protein)-1 | 5.6 (ug of cross-linked protein) (mg of protein)-1 | 2 (ug of cross-linked protein) (mg of protein)-1 | 166 mU
O=C1c2c(O)cccc2C(C(=O)c2ccc[nH]2)c2cccc(O)c21 | 0.6 | 1.77 uM mM-1 | 5.7 (ug of cross-linked protein) (mg of protein)-1 | 6.5 (ug of cross-linked protein) (mg of protein)-1 | 2.3 (ug of cross-linked protein) (mg of protein)-1 | 202 MU
O=C1c2c(O)cccc2C(C(=O)c2cc3ccccc3[nH]2)c2cccc(O)c21 | 0.7 | 0.17 uM mM-1 | 4.8 (ug of cross-linked protein) (mg of protein)-1 | 5.7 (ug of cross-linked protein) (mg of protein)-1 | 2 (ug of cross-linked protein) (mg of protein)-1 | 167 mU
O=C1c2c(O)cccc2C(C(=O)c2ccco2)c2cccc(O)c21 | 1.2 | 0.41 uM mM-1 | 3.5 (ug of cross-linked protein) (mg of protein)-1 | 5.8 (ug of cross-linked protein) (mg of protein)-1 | 0.5 (ug of cross-linked protein) (mg of protein)-1 | 242 mU
O=C1c2c(O)cccc2C(C(=O)c2cccs2)c2cccc(O)c21 | > 5 | 0.65 uM mM-1 | 0.7 (ug of cross-linked protein) (mg of protein)-1 | 3.7 (ug of cross-linked protein) (mg of protein)-1 | -0.9 (ug of cross-linked protein) (mg of protein)-1 | 
O=C1c2c(O)cccc2C(C(=O)/C=C/c2ccco2)c2cccc(O)c21 | 1.5 | 1.69 uM mM-1 | 0.6 (ug of cross-linked protein) (mg of protein)-1 | 1.9 (ug of cross-linked protein) (mg of protein)-1 | -0.2 (ug of cross-linked protein) (mg of protein)-1 | 147 mU
O=C1c2c(O)cccc2Cc2cccc(O)c21 [ANTHRALIN] | 0.7 | 2.89 uM mM-1 | 4.9 (ug of cross-linked protein) (mg of protein)-1 | 5.8 (ug of cross-linked protein) (mg of protein)-1 | 3.7 (ug of cross-linked protein) (mg of protein)-1 | 294 mU
O=C1c2cccc(O)c2C(=O)c2c(O)cccc21 [DANTHRON] |  |  | -0.1 (ug of cross-linked protein) (mg of protein)-1 | 0 (ug of cross-linked protein) (mg of protein)-1 | 0.6 (ug of cross-linked protein) (mg of protein)-1 | 
